This is an account of results in ChEMBL document CHEMBL1125616, “Perfluorinated analogues of poison ivy allergens. Synthesis and skin tolerogenic activity in mice” (1991).

Assay [1] is filed under the species Mus musculus. In words: Increase in ear thickness was determined in mice after 48 hr of application of compound at a concentration of 1.56 mmol to right ear. Format: functional. An outline of the steps:
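Cross-reaction test in female BALB/c mice aged 6–7 weeks. Mice were sensitized on day 0 on the shaved lower abdomen with 15.6 mmol in acetone/olive oil 4:1 (100 μL). Four days later groups of 8 were challenged on the dorsal right ear with 1.56 mmol (25 μL). Ear thickness was measured by micrometer, and the increase taken at 48 h after challenge.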

For assay [2], the species on record is Mus musculus. The assay can be described thus: Ear thickness increase measured at 48 hr after challenge in group II on Day 10. Format: functional. An outline of the steps:
(§1)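 Female BALB/c mice aged 6–7 weeks, 8 per group. On day 0 each mouse was pretreated epicutaneously on the shaved abdomen with 15.6 mmol in acetone/olive oil 4:1 (100 μL). The same dose was given on day 4 to sensitize. On day 8 the dorsal right ear was challenged with 1.56 mmol in acetone:olive oil (25 μL). Ear thickness was read by micrometer on days 9–12, and the increase taken at 48 h after challenge.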

The species named for assay [3] is Mus musculus. In words: Ear thickness increase measured at 48 hr after challenge in group III on Day 10. Format: functional. An outline of the steps:
as §1

For assay [4], the species on record is Mus musculus. The assay can be described thus: A challenge dose of 1.56 mmol (25 uL) was applied to right ear in group II. Format: functional. The essentials:
as §1

For assay [5], the species on record is Mus musculus. In words: A challenge dose of 1.56 mmol (25 uL) was applied to right ear in group III on Day 8. Format: functional. An outline of the steps: as §1
Assay [6] is filed under the species Mus musculus. In words: Mice was pretreated with 15.6 mmol (100 uL) on shaved abdomen in group II on Day 0.
For assay [7], the species on record is Mus musculus. In words: Mice was sensitized with 15.6 mmol (100 uL) on shaved abdomen in group II on Day 4.
Assay [8] is filed under the species Mus musculus. The assay can be described thus: Mice was pretreated with 15.6 mmol (100 uL) on shaved abdomen in group III on Day 0.
The species named for assay [9] is Mus musculus. The assay can be described thus: Mice was sensitized with 15.6 mmol (100 uL) on shaved abdomen in group III on Day 4.

With `Oc1cccc(CCCCCC(F)(F)C(F)(F)C(F)(F)C(F)(F)C(F)(F)C(F)(F)F)c1O`, the Ear thickness in the assay listed under Mus musculus [1] turned out to be 142 µm.

Regarding `CCCCCCCCCCCCCCCc1cccc(O)c1O`, the Ear thickness in the assay filed under Mus musculus [1] was found to be 68.5 µm.

As for `Oc1cccc(CCCCCCCCCCCC(F)(F)C(F)(F)C(F)(F)C(F)(F)F)c1O`, the figures for the Ear thickness in the assay filed under Mus musculus [2], in the assay listed under Mus musculus [3] and in the assay listed under Mus musculus [1] were 26 µm, 15 µm and 162 µm, respectively. Further, the Tolerance in the assay listed under Mus musculus [4] was 10; in the assay listed under Mus musculus [5], 9; in the assay filed under Mus musculus [6], 9; in the assay listed under Mus musculus [7] it was 10; in the assay filed under Mus musculus [8], 9; in the assay listed under Mus musculus [9] it was 9.
